Yeast life ext: compounds extending yeast replicative lifespan, primary screen, S. cerevisiae, OD615; inhibition of the nicotinamide effect, % at 10 µM; S. cerevisiae growth with nicotinamide; deaD strain in restrictive glucose medium; 130,000 compounds, 0.68% hits; AID 775, 2007;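 active means inhibition above a set limit, placed 3 SD over the median of all compounds, cut at about 26% in these data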
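Assay system: DeaD-strain S. cerevisiae. Medium: CSMM-D glucose medium, restrictive. Reagent: nicotinamide, 1.5 mM, co-present with compound. Compound: 10 µM single point, 0.25% DMSO. Schedule: culture preincubation 4 h, compound exposure 48 h, both 30 °C. Detection: absorbance at 615 nm.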
Mdm2 ligase inh: MDM2-luciferase reporter signal enhancers, primary screen, MDM2 E3 ligase inhibitor project, cell-based, luminescence, 1536-well; cell-based MDM2 ubiquitination luciferase reporter, 2 h; 0 = plate control, 100 = twice control, blank-subtracted; signal enhancement, % at 5 µM; 210,000 compounds, 0.11% hits; AID 1230, 2008;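 active means signal enhancement of 30% or more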;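 further: luminescence tracks abundance of the self-degrading MDM2-luciferase fusion protein; higher signal means inhibition of MDM2 E3 ligase activity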
Target sequence (Q00987 whole entry, looked up, the tested form may be a part): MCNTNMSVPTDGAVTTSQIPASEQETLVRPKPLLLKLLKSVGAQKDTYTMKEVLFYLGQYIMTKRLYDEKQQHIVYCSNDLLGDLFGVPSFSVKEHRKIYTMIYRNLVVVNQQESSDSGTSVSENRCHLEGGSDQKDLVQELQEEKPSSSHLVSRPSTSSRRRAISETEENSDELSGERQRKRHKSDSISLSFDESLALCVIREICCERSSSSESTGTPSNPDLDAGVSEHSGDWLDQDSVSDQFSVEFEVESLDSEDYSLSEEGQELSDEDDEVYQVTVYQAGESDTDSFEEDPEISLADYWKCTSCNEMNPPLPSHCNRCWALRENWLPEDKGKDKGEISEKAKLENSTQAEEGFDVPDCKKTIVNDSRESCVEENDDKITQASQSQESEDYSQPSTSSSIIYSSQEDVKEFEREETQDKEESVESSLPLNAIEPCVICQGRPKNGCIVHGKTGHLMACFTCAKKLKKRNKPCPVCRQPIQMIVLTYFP
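Test system: stable mammalian line carrying autodegrading MDM2–luciferase fusion reporter; quantity: 2000 cells in each well; times: 4 h cell settling then 2 h compound exposure, 37 °C; detection: luminescence with SteadyLite reagent, 15 min at room temperature; evaluation: percent signal gain over controls, blank-subtracted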
RAM inhibit: inhibitors of the yeast RAM network, primary screen, dse1pr::URA3 reporter, 5-FOA selection | S. cerevisiae dse1pr::URA3 reporter, 5-FOA growth OD615, 2 d; analog-sensitive cbk1-as2 kinase mutant strain | inhibition, % at 50 µM | 190,000 compounds, 1.8% hits;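 active means inhibition above a set limit, 3 SD over mean compound inhibition, cut at about 8.4% in these data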;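 further: inhibition rescues growth on 5-FOA so higher OD means more RAM inhibition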
Insulin prom inh: inhibitors of insulin promoter-driven GFP, primary screen, imaging, TRM-6 cells, eGFP reporter, cell count | reporter expression induced with tamoxifen | 130,000 compounds, 0.9% hits | inhibition, % at 2 µM | AID 1273, 2008;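 active means inhibition above the mean plus 3 SD, with well images judged a real hit on visual review, cut at about 60% in these data, passing the limit was not always enough; inconclusive means inhibition over the cutoff but images rejected on review; inactive means inhibition not above the cutoff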
BB579 growth dn: growth inhibitors of yeast BB579 in restrictive medium, primary screen, yeast lifespan-shortening project, S. cerevisiae | 140,000 compounds, 0.51% hits | inhibition, % at 10 µM | OD615, 48 h | AID 804, 2007;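 active means inhibition above a set limit, 3 SD over the mean compound inhibition, cut at about 44% in these data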
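Assay system: S. cerevisiae DeaD strain BB579 yeast. Medium: CSMM-D restrictive synthetic medium containing dextrose (glucose). Times: 4 h cell preincubation, 48 h compound exposure, 30 °C humidified. Signal: OD615 turbidity measurement. Benchmarks: positive control amphotericin B 10 µg/mL.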
Measles CPE: compounds protecting cells from measles virus cytopathic effect, primary screen, measles RdRp inhibitor project, single point, MLSMR library, absorbance. Measles virus-infected cells, CPE protection. 140,000 compounds, 1.5% hits. protection (pct of control), % at 4 µM; in the data active means protection mostly above about 24%, no sharp cut-off; inactive means mostly below about 26%
Each line names hits and unclear results; the compound was inactive in the other large screens. This is a sample that favours compounds with a hit; in the whole collection about 4% have one here.

CCOC(=O)c1c(NC(=O)COC(=O)C2CC2C)sc(C)c1C (stereo not drawn)	none (no result: Yeast life ext, Insulin prom inh, BB579 growth dn, Measles CPE)
CC(C)(/C=N/NC(=O)CSCc1ccccc1Cl)CCC#N	none
COc1ccc(-n2nnnc2SCC(N)=O)cc1	none
CC(=O)C1=C(C)NC(=O)NC1/C=C/c1ccccc1 (stereo not drawn)	none (no result: Yeast life ext, Insulin prom inh, BB579 growth dn, Measles CPE)
CCc1ccc(CN(C)C(=O)CCc2nnc(COc3ccccc3)o2)cc1	none (no result: Yeast life ext, BB579 growth dn, Measles CPE)
O=C(c1cccc(F)c1)n1nnc2ccccc21	Insulin prom inh 81
Cc1ccc(S(=O)(=O)N2CCCC2C(=O)OCc2ccccc2)cc1 (stereo not drawn)	RAM inhibit 9.4
Cc1ccc(C(=O)N2CCN(c3ncnc4c(-c5ccccc5)nsc34)CC2)cc1	none (no result: Yeast life ext, BB579 growth dn, Measles CPE)
Cc1ccc(OCCSCc2nnc(NC(=O)Nc3cccc(Cl)c3)s2)cc1	RAM inhibit 8.4
O=C(NC1CCCCCC1)c1cccc(COCC(F)(F)F)c1	Insulin prom inh inconclusive, Measles CPE 36 (no result: Yeast life ext, Mdm2 ligase inh)
COc1ccc(N=Nc2nc(-c3ccccc3)c(-c3ccccc3)[nH]2)cc1	RAM inhibit 10.8
Cc1cc(NC(=O)CC2(CC(=O)O)CCCC2)n(C)n1	none (no result: Yeast life ext, RAM inhibit, Insulin prom inh, BB579 growth dn, Measles CPE)
CCOc1ccc(-c2nc(-c3cccnc3)no2)cc1	Measles CPE 34.4 (no result: Yeast life ext, Mdm2 ligase inh)
Cc1c(O)nc(SCC(=O)Nc2ccc3c4c(cccc24)CC3)n(-c2ccc(F)cc2)c1=O	RAM inhibit 9.2
COc1ccc(N(CC(=O)O)S(=O)(=O)c2cccnc2)cc1	none
Cc1ccc2c(c1)C(=NC1CCCCC1)c1cc3ccccc3nc1-2	Insulin prom inh 90.6, BB579 growth dn 59.7 (no result: Measles CPE)
CCCNc1ncnc2nc[nH]c12	Measles CPE 40.3 (no result: Insulin prom inh)
Cc1noc(C)c1C(=O)NCCCc1ccccc1	Measles CPE 38
COc1ccc(/C=C/C2=NN(C)C(=O)CC2)cc1	Insulin prom inh 84.6 (no result: Yeast life ext, BB579 growth dn, Measles CPE)
Cc1ccc2c(n1)CC(C)(C)C/C2=N\O	Insulin prom inh 90.5 (no result: Yeast life ext)
COC(=O)c1ccc(COc2ccc3c(C)c(C)c(=O)oc3c2C)o1	none
c1ccc(N2CCN(c3ccccc3)C2c2cccs2)cc1	Mdm2 ligase inh 36 (no result: Insulin prom inh)
CCOC(=O)N1CCN(S(=O)(=O)c2ccc(C(=O)Nc3ccc4c(c3)C(=O)NC4=O)cc2)CC1	none
C/C(CCc1oc2ccc(Cl)cc2c1-c1ccc(C)o1)=N\O	RAM inhibit 9.4, Insulin prom inh inconclusive (no result: Yeast life ext, Mdm2 ligase inh)
Cc1ccc(S(=O)(=O)c2cc3ccccc3oc2=Nc2ccc3c(c2)OCO3)cc1	Measles CPE 25
COc1ccc(CCNC(=O)c2c(C)noc2C)cc1	none
COc1ccc(NC(=O)c2cccs2)cc1	none (no result: Yeast life ext)
CC1=CC(=O)C=C(C)C1=NOS(=O)(=O)c1ccccc1	BB579 growth dn 100
CCOC(=O)C1(C)C=C(Nc2ccc(OCC)cc2)C(=O)N1c1ccccc1 (stereo not drawn)	none (no result: Insulin prom inh)
COc1ccc2[nH]c3c(=O)n4c(nc3c2c1)SCC4	none (no result: Yeast life ext, Insulin prom inh, BB579 growth dn, Measles CPE)
COc1ccc(-c2csc(NC(=S)NC(=O)/C=C/c3ccco3)n2)cc1Br	none (no result: Yeast life ext, RAM inhibit, Insulin prom inh, BB579 growth dn, Measles CPE)
O=C(CCc1nnc(CCCCc2ccccc2)o1)NCc1cc(F)ccc1F	RAM inhibit 11 (no result: Yeast life ext, Insulin prom inh, BB579 growth dn, Measles CPE)
CCCc1nnc2n1N=C(c1ccc(-c3cc(Cl)ccc3Cl)o1)CS2	none
CCN(CC)S(=O)(=O)c1ccc(N2CCOCC2)c(NC(=S)NC(=O)c2ccco2)c1	none (no result: Yeast life ext, RAM inhibit, Insulin prom inh, BB579 growth dn, Measles CPE)
Cc1ccc2c(c1)c1c(n2C)-c2[nH]ncc2CC1	BB579 growth dn 99 (no result: Yeast life ext)
On1c(-c2ccccc2)nc2ccccc21	none (no result: Yeast life ext, RAM inhibit, Insulin prom inh, BB579 growth dn, Measles CPE)
O=C(NC(=S)N1CCCc2ccccc21)c1ccccc1	Measles CPE 26
CCN(CC)S(=O)(=O)c1cccc(C(=O)Nc2ccccc2C(=O)N2CCOCC2)c1	Measles CPE 46.6
COc1ccc(-n2nnnc2SCC(=O)c2cc3ccccc3o2)cc1	RAM inhibit 8.5
COC(=O)c1cccnc1Oc1ccccc1	none (no result: Yeast life ext, RAM inhibit, Insulin prom inh, BB579 growth dn, Measles CPE)
COc1ccc(C(=O)NCc2cc(C)nc3ccccc23)cc1OC	Insulin prom inh 100.0 (no result: Yeast life ext, BB579 growth dn, Measles CPE)
Cc1c(NC(=O)c2noc(C(C)C)c2[N+](=O)[O-])c(=O)n(-c2ccccc2)n1C	Measles CPE 29.2 (no result: Insulin prom inh)
CC(=O)Nc1ccc2nc(NC(=O)COc3ccccc3C)sc2c1	none (no result: Yeast life ext, BB579 growth dn, Measles CPE)
CN(/C(=N/S(=O)(=O)c1cccs1)c1ccccc1)c1ccccc1	Measles CPE 29 (no result: Insulin prom inh)
COc1ccc(C(=O)/C=C/Sc2nc3ccccc3o2)cc1	none (no result: Yeast life ext, RAM inhibit, Insulin prom inh, BB579 growth dn, Measles CPE)
O=C1CC(N2CCCCCC2)C(=O)N1c1ccc2c(c1)OCO2 (stereo not drawn)	none
CCOC(=O)/C(=C\Nc1ccccc1C(F)(F)F)Sc1ncc(C(F)(F)F)cc1Cl	RAM inhibit 10.0 (no result: Insulin prom inh)
CCSc1nnc(NC(=O)c2ccccn2)s1	BB579 growth dn 97.3
Cc1nc(SCCO)c([N+](=O)[O-])[nH]1	none (no result: Yeast life ext, RAM inhibit, Insulin prom inh, BB579 growth dn, Measles CPE)
Cc1ccc2[nH]c3c(NCCN4CCOCC4)ncnc3c2c1	none
COC(=O)Nc1sc2c(c1C(=O)NC1CC1)CCCCCC2	none
CCC(=O)N1CCN(c2ccccc2NC(=O)COc2ccccc2Cl)CC1	none
Cc1ccc(/C=N/NC(=O)c2cccc(S(=O)(=O)N3CCOCC3)c2)o1	none (no result: Yeast life ext, Insulin prom inh, BB579 growth dn, Measles CPE)
O=C(O)Cc1ccc2c(c1)N(S(=O)(=O)c1cccc(C(F)(F)F)c1)CC(C(=O)O)O2 (stereo not drawn)	Measles CPE 42.9
c1ccc(OCc2noc(CN3CCC(C4CCCCC4)C3)n2)cc1 (stereo not drawn)	none (no result: Yeast life ext, Insulin prom inh, BB579 growth dn, Measles CPE)
CCOC(=O)CSc1cc(C)c(C#N)c2nc3ccccc3n12	none (no result: Yeast life ext, Insulin prom inh, BB579 growth dn, Measles CPE)
COc1ccc(OC)c(NC(=O)Cc2coc3ccc4ccccc4c23)c1	none
Cc1ccc(C)c(NC(=O)CSc2nc3c(c(=O)n2C)SC(C)C3)c1 (stereo not drawn)	none (no result: Insulin prom inh)
Cc1sc2nc(C3CC3)nc(NCCNS(C)(=O)=O)c2c1C	none (no result: Insulin prom inh)
CCOC(=O)c1c(NC(=O)CSc2nnc(Cc3ccccc3)o2)sc(C(C)=O)c1C	RAM inhibit 9.0
CCOC(=O)c1sc(NC(=O)c2ccc(S(=O)(=O)N(C)C)cc2)nc1C	RAM inhibit 10
O=C(CCCC(=O)N(CC(=O)NC1CCCCC1)Cc1ccc2c(c1)OCO2)Nc1ccccn1	Yeast life ext 28.2
CCOC(=O)c1c(C)cc(C)n2c1nc1ccccc12	Insulin prom inh 75.0
COc1ccc(N2Cc3cccc(C(=O)NC(C)CCc4ccco4)c3C2=O)cc1 (stereo not drawn)	none (no result: Insulin prom inh)
CC(=O)Nc1ccc(Cl)cc1C(=O)O	none
Cc1c(OCc2ccc(C(=O)O)o2)ccc2c3c(c(=O)oc12)CCC3	RAM inhibit 9.4
CSc1ccc(/C=C(\C#N)C(=O)Nc2cccc(C)c2)cc1	none (no result: Insulin prom inh)
